Assay outcomes from PubChem.
TAAR1 agonist: human TAAR1 agonism; activation, % at 3 µM; AID 624467; hit rate 0.99% among 360,000; CHO RD-HGA16 TAAR1, Fluo-8 calcium fluorescence; vehicle wells 0%, saturating PEA agonist 100%; Q96RJ0;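 active = activation above the mean activation of all test compounds in the run plus 3 SD, cut at about 38% in these data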
Target sequence (Q96RJ0 whole entry, looked up): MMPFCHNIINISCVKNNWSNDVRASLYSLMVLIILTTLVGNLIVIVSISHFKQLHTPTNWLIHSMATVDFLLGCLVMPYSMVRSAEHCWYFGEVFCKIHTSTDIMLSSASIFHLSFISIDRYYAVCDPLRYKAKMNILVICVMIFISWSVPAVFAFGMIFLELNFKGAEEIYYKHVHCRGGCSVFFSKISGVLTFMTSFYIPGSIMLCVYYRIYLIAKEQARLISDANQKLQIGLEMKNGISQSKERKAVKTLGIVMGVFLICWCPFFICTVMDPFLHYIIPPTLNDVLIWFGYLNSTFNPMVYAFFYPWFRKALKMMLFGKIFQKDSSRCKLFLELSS
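test system = CHO RD-HGA16 cells carrying human TAAR1 plus Gα16 | schedule = 17-24 h seeding, 75 min 37 °C dye, 30 min RT | compound dosing = 3 µM single concentration | control set = DMSO and PEA EC100 | replicates = n 1 | signal = Fluo-8 fluorescence, 5 s baseline then 140 s kinetic read | measure = percent activation vs PEA EC100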
OX1R antag-1: OX1R (human) antagonism | AID 485270 | hit rate 1.8% among 330,000 | OX1R-expressing cells, FRET antagonist read-out | inhibition, % at 6.6 µM | O43613; in the data active = inhibition mostly above about 38%, no sharp cut-off; inactive = mostly below about 40%;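 note: 0% = agonist challenge alone and 100% = reference antagonist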
GPR7 antagonist: blocks human GPR7 receptor signaling | hit rate 1.1% among 290,000 | inhibition, % at 4.4 µM | P48145 | GPR7-expressing cells, fluorescence antagonist assay; in the data active = inhibition above about 16%, passing the limit was not always enough;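 note: cells stimulated with the agonist NPW; 0% = agonist with vehicle and 100% = vehicle without agonist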
Target sequence (P48145 whole entry, looked up): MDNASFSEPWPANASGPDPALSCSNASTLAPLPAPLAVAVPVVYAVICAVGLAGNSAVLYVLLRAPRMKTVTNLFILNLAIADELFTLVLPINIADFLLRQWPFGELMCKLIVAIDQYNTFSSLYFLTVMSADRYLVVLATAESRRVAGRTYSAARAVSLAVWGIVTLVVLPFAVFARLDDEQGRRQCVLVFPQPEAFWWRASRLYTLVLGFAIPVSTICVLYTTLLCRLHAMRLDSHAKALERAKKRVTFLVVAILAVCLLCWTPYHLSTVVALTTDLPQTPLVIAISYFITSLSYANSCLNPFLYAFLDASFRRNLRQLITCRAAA
OX1R antag-2: blocks the human orexin 1 receptor; CHO/OX1R cells, Fluo-8 calcium fluorescence, orexin A; inhibition, % at 5 µM; hit rate 0.43% among 330,000; AID 434989;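 active = inhibition above its plate's threshold, mean inhibition of all tested compounds on the plate plus 3 SD, cut at about 37% in these data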;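 note: 0% = orexin A challenge wells and 100% = SB-334867-A antagonist wells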
TAAR1 antag: antagonists of human TAAR1. Q96RJ0. inhibition, % at 3 µM. hit rate 1.5% among 360,000. AID 624466. CHO RD-HGA16 TAAR1, Fluo-8 calcium fluorescence, antagonist;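 active = inhibition above a per-plate cutoff, the mean inhibition of test compounds on that plate plus 3 SD, cut at about 49% in these data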;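 note: 0% = DMSO plus EC80 beta-PEA response and 100% = DMSO alone without agonist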
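Test system – hTAAR1-expressing CHO RD-HGA16 cells, Gα16-coupled · Also added – β-PEA at EC80 concentration, post-compound challenge · Compound – 3 µM, single point · Incubation – dye loading 75 min at 37 °C, then 30 min room temperature · Measured by – Fluo-8 intracellular calcium dye fluorescence, real-time kinetic reads · Benchmarks – vehicle and agonist controls · Replicates – singlicate, one well per test compound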
CHO parental Ca: counter-screen: ATP calcium response change in parental CHO cells; parental CHO-K1, ATP-induced calcium, Fluo-8 fluorescence; inhibition, % at 5.6 µM; hit rate 0.63% among 330,000;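 active = inhibition above that plate's mean sample inhibition plus 3 SD, cut at about 26% in these data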;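 note: 0% = ATP-challenged DMSO wells and 100% = DMSO wells without ATP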
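Test system: untransfected parental CHO cell line. Compound: one dose, 5.6 µM nominal. Detection: intracellular calcium via Fluo-8 no-wash fluorescent dye. Measure: % inhibition. Benchmarks: ATP-challenged DMSO wells low, unchallenged DMSO wells high.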
GPR7 antag conf: human GPR7 antagonism, confirmation assay | shares compounds with GPR7 antagonist | hit rate 52% among 2,400 | GPR7-expressing cells, calcium fluorescence antagonist mode | inhibition, % at 4.4 µM | AID 1952; in the data active = inhibition above about 24%;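 note: stimulated with the GPR7 agonist NPW; 0% = agonist plus vehicle and 100% = vehicle alone without agonist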
MCHR1 antag: counter-screen for GPR7 antagonists: antagonists of human MCHR1; shares compounds with GPR7 antagonist; hit rate 62% among 2,400; MCHR1-expressing cells, fluorescence antagonist assay; inhibition, % at 4.4 µM; AID 2148; in the data active = inhibition above about 22%;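 note: 0% = vehicle with agonist and 100% = vehicle without agonist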
* = called active by the depositor; . = not tested or not shown. An excerpt weighted towards active compounds, which were near 4.6% of everything screened.

SMILES	TAAR1 agonist	OX1R antag-1	GPR7 antagonist	OX1R antag-2	TAAR1 antag	CHO parental Ca	GPR7 antag conf	MCHR1 antag
Cc1ccc(C(=O)N2CCCCC2)cc1S(=O)(=O)N1CCCCCC1	12	11	21*	-21	5	-5	25*	5
NC(=O)c1c(N)[nH]c(C(=O)c2ccccc2)c1-c1ccc(Cl)cc1Cl	1	.	.	.	-11	.	.	.
O=C(c1cnccn1)N(Cc1ccco1)C1(C(=O)NC2CCCCC2)CCCCC1	18	29	31*	-26	-3	-8	22	15
CC(Nc1nc(N2CCCCC2)nc2ccccc12)c1ccccc1 (centres undefined)	33	3	24*	-25	8	-12	30*	57*
CCCCc1c(-c2ccccc2OC)ncn1Cc1ccccc1F	2	.	.	.	-9	.	.	.
COc1ccc(C(CNC(=O)COc2cccc(C)c2)N2CCCC2)cc1 (centres undefined)	-2	10	.	-35	-3	-24	.	.
O=C(c1cc(F)ccc1F)C1CCCN(Cc2cccn2-c2ccccn2)C1 (centres undefined)	1	20	37*	-34	-45	-13	20	24*
CN(C)CCNC(=O)c1cc2c(s1)-c1ccc(Cl)cc1SC2	8	.	69*	.	33	.	93*	93*
COc1ccccc1/C=C/C(=O)NNC(=O)c1cccs1	2	27	30*	4	17	-6	-3	4
COc1ccc(C(CNC(=O)COc2ccc(Cl)c(C)c2)N2CCCCC2)cc1 (centres undefined)	-2	8	28*	-11	3	-30	30*	19
O=C(CCn1ccc2ccccc21)Nc1ccc(N2CCOCC2)cc1	1	5	30*	-7	10	-4	-1	5
O=c1c2c3c(sc2n(CCN2CCOCC2)c(=O)n1C1CCCCC1)CCCCC3	7	.	.	.	-25	.	.	.
CCN(CC)CCNC(=O)c1ccc(NC(=O)c2cn(-c3ccccc3)nc2-c2cccs2)cc1	11	25	22*	-2	24	18	35*	45*
C#CCNC(=O)C1=C[C@H](c2cn(C(C)=O)c3ccccc23)C[C@H](OCc2ccc(CO)cc2)O1	44*	21	38*	5	49*	-9	18	38*
CC(=O)Oc1ccc(C(c2ccc(OC(C)=O)cc2)c2ccccn2)cc1	1	5	66*	-1	-11	1	76*	47*
Cc1ccc(OCC(O)Cn2c(=N)n(Cc3ccccc3)c3ccccc32)cc1 (centres undefined)	27	0	33*	13	-2	10	37*	61*
CCCC1(C2CCCC2)NC(=O)NC1=O (centres undefined)	1	.	.	.	-15	.	.	.
Cn1c(Cc2ccccc2)nnc1SCC(=O)NC1CC1	-3	-5	3	-13	-5	-9	.	.
COC(=O)C1=C(C)NC2=C(C(=O)CC(C)(C)C2)C1c1cn(Cc2ccc(Br)cc2)nc1-c1ccccc1 (centres undefined)	.	37	21	13	.	-4	.	.
Cc1ccc(C)c(OCCn2cc(C(=O)O)c3ccccc32)c1	3	22	95*	7	13	-7	6	6
FC(F)Sc1ccc(NC(=S)NCc2ccccc2)cc1	10	26	46*	-7	27	11	37*	51*
COc1ccc(S(=O)(=O)N(C)CC(=O)NCCc2ccccc2)cc1OC	6	0	-11	-1	3	-8	.	.
Cc1ccc(S(=O)(=O)N(C)CC(=O)Nc2ccccc2)cc1	11	14	8	-15	-7	-6	.	.
CCCCN(C(=O)c1ccc(-c2ccc(Cl)cc2)o1)c1c(N)n(CCC)c(=O)[nH]c1=O	1	4	.	-11	-2	-18	.	.
CCc1cc2c3c(c1)C(C)CC(C)(C)N3C(=O)/C2=C1\SC(=O)NC1=O (centres undefined)	1	4	-18	-20	-21	-5	.	.
SMILES	TAAR1 agonist	OX1R antag-1	GPR7 antagonist	OX1R antag-2	TAAR1 antag	CHO parental Ca	GPR7 antag conf	MCHR1 antag
O=[N+]([O-])c1ccc(NCCN2CCOCC2)c([N+](=O)[O-])c1	2	.	0	.	-11	.	.	.
Cc1ccc(Cl)cc1N1CCN(CC(=O)Nc2ccc(CN3CCCCC3)cc2)CC1	52*	14	24*	-5	-3	-11	28*	56*
Cc1nc(SCc2nc3ccc(F)cc3[nH]2)c2oc3ccccc3c2n1	13	33	.	-29	38	-29	.	.
CC1=NN(c2ccccc2)C(c2ccco2)C1 (centres undefined)	0	.	.	.	-3	.	.	.
C(=C\c1ccccc1)/CSc1nnc(-c2cnccn2)n1Cc1ccco1	-3	22	21*	-13	-1	-14	24*	39*
Cc1ccc(S(=O)(=O)N(C)S(=O)(=O)c2ccc(C#N)cc2)cc1	.	9	25*	-16	.	-4	19	25*
COC(=O)C1=C(C)N(Cc2ccccc2)C(=NCC(C)C)N[C@H]1c1ccccc1	.	21	47*	-6	.	-3	50*	40*
Nc1nc(SCC(=O)c2ccc(Oc3ccccc3)cc2)n[nH]1	1	5	4	4	10	-5	.	.
CCCCCCCCCCOC(=O)Cn1c(COc2ccc(Cl)cc2)[n+](C)c2ccccc21	47*	7	60*	21	32	33*	66*	70*
COC(=O)c1ccc(-c2ccc(/C=N/NC(=O)CC3(C)OCCCO3)o2)cc1	3	17	24*	-18	4	-16	0	11
Clc1ccc(CN2C3=NCCCN3c3ccccc32)cc1Cl	5	22	24*	-29	3	-32	26*	27*
CCCOc1ccc(N2C(=O)CC(N3CCN(c4nc5ccccc5s4)CC3)C2=O)cc1 (centres undefined)	6	16	42*	-24	1	-32	-3	33*
COCCN1C[C@@H](CO)O[C@@H](n2cnc3c(NC4CCC4)ncnc32)C1	2	.	.	.	-16	.	.	.
Nc1ncnc2c1ncn2[C@@H]1O[C@H](C(=O)N(CCC2=CCCCC2)CC2CC2)[C@@H](O)[C@H]1O	1	.	.	.	-13	.	.	.
